# Test results reported in ChEMBL document CHEMBL1123091, “Synthesis and antiviral evaluation of nucleosides of 5-methylimidazole-4-carboxamide” (J Med Chem, 1985).
# Experiments:
# [1] = Compound was tested for antiviral activity in HeLa Cell cultures, against vesicular stomatitis virus (VSV); type: ADME, organism-based; settings: read-out: Tox50
# Method in brief: (§1)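 HeLa cells grown to confluency in petri dishes, then infected (or mock-infected) with VSV at 0.01 PFU/cell. Test compound added at a range of concentrations.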
# Human alphaherpesvirus 1 [2] = assay: Compound was tested for antiviral activity in HeLa Cell cultures, against herpes simplex virus type 1 (HSV-1), cytopathic effect induced by the virus (CPE); type: functional
# Method in brief: (§2)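 HeLa cells grown to confluency in petri dishes, then infected (or mock-infected) with HSV-1 at 0.5 PFU/cell. Test compound added at a range of concentrations.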
# [3] = Compound was tested for antiviral activity in HeLa Cell cultures, against herpes simplex virus type 1 (HSV-1); type: organism-based; settings: human alphaherpesvirus 1, HeLa cell cultures; read-out: Tox50; method in brief: as §2
# [4] = tested on: Vesicular stomatitis virus; assay: Compound was tested for antiviral activity in HeLa Cell cultures, against vesicular stomatitis virus (VSV), cytopathic effect induced by the virus (CPE); type: functional; method in brief: as §1
# [5] = Compound was tested for antiviral activity in HeLa Cell cultures against vesicular stomatitis virus (VSV); type: ADME, organism-based; settings: read-out: Tox50; method in brief: as §1
# Human alphaherpesvirus 1 [6] = assay: Compound was tested for antiviral activity in HeLa Cell cultures, against herpes simplex virus type 1 (HSV-1) expressed as cytopathic effect induced by the virus (CPE); type: functional; method in brief: as §2
# [7] = Compound was tested for antiviral activity in HeLa Cell cultures against herpes simplex virus type 1 (HSV-1); type: organism-based; settings: human alphaherpesvirus 1, HeLa cell cultures; read-out: Tox50; method in brief: as §2
# [8] = tested on: Vesicular stomatitis virus; assay: Compound was tested for antiviral activity in HeLa Cell cultures, against vesicular stomatitis virus (VSV) expressed as cytopathic effect induced by the virus (CPE); type: functional; method in brief: as §1
Structure (SMILES),CC50 [1] [µg/mL],CPE50 (Human alphaherpesvirus 1 [2]) [µg/mL],CC50 [3] [µg/mL],CPE50 [4] [µg/mL],CC50 [5] [µg/mL],CPE50 (Human alphaherpesvirus 1 [6]) [µg/mL],CC50 [7] [µg/mL],CPE50 [8] [µg/mL]
Cc1c(C(N)=O)ncn1[C@@H]1C[C@H](O)[C@@H](CO)O1,> 400,>200,> 200,150,–,–,–,–
Cc1c(C(N)=O)ncn1[C@H]1C[C@H](O)[C@@H](CO)O1,–,–,–,–,> 400,150,300,150
Cc1[nH]cnc1C(N)=O,–,>200,> 200,–,–,–,–,–
Cc1c(C(N)=O)ncn1COCCO,> 200,>200,> 200,180,–,–,–,–
Cc1c(C(N)=O)ncn1C1O[C@H](CO)[C@@H](O)[C@H]1O (some centres not stated),> 400,75,> 400,125,–,–,–,–
NC(=O)c1ncn([C@@H]2O[C@H](CO)[C@@H](O)[C@H]2O)n1 [RIBAVIRIN],400,75,400,15,–,–,–,–
